Values after ≈ are worked out from the molar mass of the structure shown. Active and inactive are the calls of the source. The rule behind the calls is not given here.
Key:
Escherichia coli [1] = experiment: Antibacterial activity against Escherichia coli CIP188631 after 24 hrs by twofold serial dilution method; assay type: functional, organism-based
Outline: (§1)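 LB precultures grown 24 h, diluted 1/1000 and seeded; twofold serial drug dilutions in LB; 37 °C for 24 h; growth read as optical density at 595 nm; 90% inhibitory concentration obtained by curve fitting; tetracycline positive control; duplicate in two independent experiments.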

[2] = system: Mycobacterium tuberculosis; experiment: Antimycobacterial activity against Mycobacterium tuberculosis H37Rv after 6 days by microdilution resazurin assay; assay type: functional; conditions: 144 h
Outline: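 The M. tuberculosis H37Rv inoculum is grown in Dubos medium with 10% ADC enrichment. DMSO drug stocks (50 mg/mL) are serially diluted twofold in 96-well plates, with DMSO and isoniazid controls. Plates are sealed and held at 37 °C for 6 days, then 0.01% resazurin is added for another 24 h. MIC95 is taken at >95% growth inhibition, in µg/mL. Duplicate runs in two independent experiments.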

[3] = system: Mycolicibacterium smegmatis; experiment: Antimycobacterial activity against Mycobacterium smegmatis str. MC2 155 up to 100 ug/mL; assay type: functional, organism-based
Vero = experiment: Cytotoxicity against african green monkey Vero cells after 48 hrs by MTT assay; assay type: cell-based; conditions: Chlorocebus sabaeus
Outline: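 Vero cells seeded at 10⁵ cells/mL and preincubated 24 h at 37 °C, 5% CO₂; compounds added at various concentrations in 1% DMSO for 48 h; MTT (5 mg/mL solution) then added for 4 h at 37 °C; absorbance at 595 nm; 50% inhibitory concentration by curve fitting; duplicate in two independent experiments.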

Staphylococcus aureus = experiment: Antibacterial activity against Staphylococcus aureus ATCC 6538 after 24 hrs by twofold serial dilution method; assay type: functional; conditions: ATCC 6538, 24 h; outline: as §1
Escherichia coli [4] = experiment: Genotoxicity in Escherichia coli PQ37 assessed as DNA damage-induced beta-galactosidase release by SOS-chromotest; assay type: toxicity, organism-based
Outline: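 E. coli PQ37 carrying lacZ under control of the SOS gene sfiA; DNA damage induces β-galactosidase, detected by chromogenic reaction with X-gal; duplicate in two independent experiments.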

Candida tropicalis = experiment: Antifungal activity against Candida tropicalis ATCC 66029 after 24 hrs by disk diffusion method; assay type: functional, organism-based
Outline: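 Kirby–Bauer disk diffusion: C. tropicalis suspension spread on solid Sabouraud plates; 6 mm paper discs impregnated with serial dilutions in DMSO placed on plates; inhibition zone diameter measured after 24 h at 30 °C; itraconazole positive control; duplicate in two independent experiments.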

Compound	Activity (Escherichia coli [1])	MIC95 [2] [µg/mL]	Activity [3]	IC50 (Vero) [µg/mL]	MIC90 (Staphylococcus aureus) [µg/mL]	Activity (Escherichia coli [4])	diameter of the inhibition zone (DIZ) (Candida tropicalis)
Cc1c(C)c2c(c(C)c1O)CC[C@@](C)(CCC[C@H](C)CCC[C@H](C)CCCC(C)C)O2 [ALPHA-TOCOPHEROL]	inactive	10 (≈ 23.2 µM)	–	–	–	–	–
Cc1c2c(c3cc(CC#N)oc3c1C)CCC(C)(C)O2	inactive	> 10	–	–	–	–	–
Cc1c2c(c3cc(Cc4cccs4)oc3c1C)CCC(C)(C)O2	inactive	12.5 (≈ 38.3 µM)	inactive	–	–	–	–
CC(=O)OCCCc1c(-c2ccncc2)oc2ccc3c(c12)CCC(C)(C)O3	inactive	–	–	14.9 (≈ 39.3 µM)	5 (≈ 13.2 µM)	–	–
Cc1c2c(c3cc(CCC(=O)N4CCOCC4)oc3c1C)CCC(C)(C)O2	inactive	10 (≈ 26.9 µM)	–	–	–	–	–
Cc1c(C)c2c(c(C)c1O)CCC(C)(C)O2 [APC-100]	inactive	10 (≈ 45.4 µM)	–	–	–	–	–
CC1(C)C=Cc2c(ccc3oc(-c4ccncc4)cc23)O1	inactive	2.5 (≈ 9.01 µM)	–	8.7 (≈ 31.4 µM)	5 (≈ 18 µM)	–	–
Cc1c2c(c3cc(Cc4ccc(Cl)cc4)oc3c1C)CCC(C)(C)O2	inactive	25 (≈ 70.4 µM)	–	> 100	–	–	–
Cc1c2c(c3cc(/C=C/c4cccnc4)oc3c1C)CCC(C)(C)O2	inactive	5 (≈ 15 µM)	–	> 100	–	–	–
CC(=O)OCCCc1c(-c2cccnc2)oc2ccc3c(c12)CCC(C)(C)O3	inactive	–	–	17.5 (≈ 46.1 µM)	–	–	–
Cc1c2c(c3cc(-c4cccs4)oc3c1C)CCC(C)(C)O2	inactive	6.2 (≈ 19.8 µM)	inactive	> 100	–	–	–
CC(=O)OCc1cc2c3c(c(C)c(C)c2o1)OC(C)(C)CC3	inactive	10 (≈ 33.1 µM)	–	–	–	–	–
Cc1c2c(c3cc(-c4ccc(C#N)nc4)oc3c1C)CCC(C)(C)O2	inactive	> 10	–	–	–	–	–
Cc1c2c(c3cc(-c4ccccn4)oc3c1C)CCC(C)(C)O2	inactive	100 (≈ 325 µM)	–	–	–	–	–
CC1(C)CCc2c(ccc3oc4ccccc4c23)O1	inactive	10 (≈ 39.6 µM)	–	100 (≈ 396 µM)	–	–	–
CC(=O)OCCCc1c(Br)oc2ccc3c(c12)CCC(C)(C)O3	inactive	–	–	–	–	–	–
Cc1c2c(c3cc(CCC(=O)N4CCCC4)oc3c1C)CCC(C)(C)O2	inactive	10 (≈ 28.1 µM)	–	–	–	–	–
Cc1c2c(c3cc(Cc4cccnc4)oc3c1C)CCC(C)(C)O2	inactive	3 (≈ 9.33 µM)	–	6.4 (≈ 19.9 µM)	5 (≈ 15.6 µM)	–	–

Compound	Activity (Escherichia coli [1])	MIC95 [2] [µg/mL]	Activity [3]	IC50 (Vero) [µg/mL]	MIC90 (Staphylococcus aureus) [µg/mL]	Activity (Escherichia coli [4])	diameter of the inhibition zone (DIZ) (Candida tropicalis)
Cc1c2c(c3cc(CCc4cccnc4)oc3c1C)CCC(C)(C)O2	inactive	5 (≈ 14.9 µM)	–	7.3 (≈ 21.8 µM)	5 (≈ 14.9 µM)	–	–
Cc1c2c(c3cc(-c4ccc(-c5nn[nH]n5)nc4)oc3c1C)CCC(C)(C)O2	inactive	10 (≈ 26.6 µM)	–	–	–	–	–
Cc1c2c(c3cc(-c4cccnc4)oc3c1C)C(=O)CC(C)(C)O2	inactive	> 10	–	–	–	–	–
CC1(C)CCc2c(ccc3oc(-c4ccncc4)c(CCCO)c23)O1	inactive	5 (≈ 14.8 µM)	–	> 25	–	–	–
Cc1c2c(c3cc(-c4cnccn4)oc3c1C)CCC(C)(C)O2	inactive	10 (≈ 32.4 µM)	–	–	–	–	–
Cc1c2c(c3cc(C4CCCO4)oc3c1C)CCC(C)(C)O2 (stereo unspecified)	inactive	> 10	–	–	–	–	–
Cc1c(-c2ccncc2)oc2ccc3c(c12)C=CC(C)(C)O3	inactive	5 (≈ 17.2 µM)	–	12.8 (≈ 43.9 µM)	5 (≈ 17.2 µM)	–	–
Cc1c2c(c3cc(-c4ccc[n+]([O-])c4)oc3c1C)CCC(C)(C)O2	inactive	5 (≈ 15.5 µM)	–	5.6 (≈ 17.3 µM)	5 (≈ 15.5 µM)	–	–
Cc1c2c(c3cc(-c4ccc(Cl)nc4)oc3c1C)CCC(C)(C)O2	inactive	> 10	–	–	–	–	–
CC1(C)CCc2c(ccc3oc(-c4cccnc4)c(CCCO)c23)O1	inactive	5 (≈ 14.8 µM)	–	> 25	–	–	–
COC(=N)c1ccc(-c2cc3c4c(c(C)c(C)c3o2)OC(C)(C)CC4)cn1	inactive	0.6 (≈ 1.65 µM)	–	3.6 (≈ 9.88 µM)	5 (≈ 13.7 µM)	–	–
NNC(=O)c1ccncc1 [ISONIAZID]	inactive	0.25 (≈ 1.82 µM)	–	> 500	–	–	–
Cc1c2c(c3cc(-c4ccc(NCCCN(C)C)nc4)oc3c1C)CCC(C)(C)O2	inactive	3 (≈ 7.36 µM)	–	1.6 (≈ 3.93 µM)	5 (≈ 12.3 µM)	Toxic	Active
CC1(C)C=Cc2c(ccc3c2C2CCCOC2O3)O1 (stereo unspecified)	inactive	250 (≈ 968 µM)	–	–	–	–	–
Cc1c2c(c3cc(-c4cccnc4)oc3c1C)CCC(C)(C)O2	inactive	5 (≈ 16.3 µM)	–	–	–	–	–
Cc1c2c(c3cc(CCC(=O)N4CCN(C)CC4)oc3c1C)CCC(C)(C)O2	inactive	> 10	–	–	–	–	–
Cc1c2c(c3cc(-c4ccncc4)oc3c1C)CCC(C)(C)O2	inactive	2.5 (≈ 8.13 µM)	–	5.1 (≈ 16.6 µM)	–	–	–

— ChEMBL document CHEMBL1158394, “Diversity-oriented synthesis of furo[3,2-f]chromanes with antimycobacterial activity” (Eur J Med Chem, 2009)
